Test [1] concerns the target T1, Protein kinase C gamma type (Homo sapiens, UniProt P05129). Kind of test: Displacement of [3H]PDBu from PKCgamma C1A domain. The method, boiled down:
(§1)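 [3H]PDBu (20 nM, 16.3 Ci/mmol) competition binding with synthetic PKC C1 peptides (10–40 nM) in 50 mM Tris-maleate pH 7.4 at 4 °C, with 50 µg/mL phosphatidylserine, 3 mg/mL bovine γ-globulin and varied inhibitor concentrations. IC50 is the concentration giving 50% inhibition of specific binding. Ki derived by the Sharkey–Blumberg method. SD from at least two separate experiments.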

Test [2] is described as follows: Selectivity ratio of PKCgamma C1A domain over PKCgamma C1A P11dfP mutant.
A short description of test [3]: Selectivity ratio of PKCdelta C1B domain over PKCdelta C1B P11dfP mutant.
Test [4] in a line: Displacement of [3H]PDBu from PKCdelta C1B P11dfP mutant. A digest of the protocol:
as §1
Background: In a radioligand displacement assay an active substance lowers the binding of a labelled ligand.

Test [5] is described as follows: Displacement of [3H]PDBu from PKCgamma C1A P11dfP mutant. A digest of the protocol: as §1
For test [6], the target named is Protein kinase C delta type (Homo sapiens, UniProt Q05655). As to the kind of experiment: Displacement of [3H]PDBu from PKCdelta C1B domain. A digest of the protocol:
as §1

Test [7] has as its target Protein kinase C eta type (Homo sapiens, UniProt P24723). Kind of test: Displacement of [3H]PDBu from PKCeta C1B domain. A digest of the protocol:
(§2)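 Synthetic PKC C1 peptides (10–40 nM; about 3 nM properly folded, estimated from earlier Scatchard Bmax) were incubated with 20 nM [3H]PDBu (16.3 Ci/mmol) in 50 mM Tris-maleate (pH 7.4 at 4 °C). The mix also held 50 µg/mL 1,2-dioleoyl-sn-glycero-3-phospho-L-serine, 3 mg/mL bovine γ-globulin and varied inhibitor. IC50 came from probit analysis and Ki from the Sharkey–Blumberg method.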

The target in test [8] is T2, Protein kinase C alpha type (Homo sapiens, UniProt P17252). As to the kind of experiment: Displacement of [3H]PDBu from PKCalpha C1B domain. The method, boiled down:
as §1

For test [9], the target named is T3, Protein kinase C beta type (Homo sapiens, UniProt P05771). As to the kind of experiment: Displacement of [3H]PDBu from PKCbeta C1B domain. A digest of the protocol: as §1
Target sequence in this assay (P05771 whole entry, the tested form may be a part): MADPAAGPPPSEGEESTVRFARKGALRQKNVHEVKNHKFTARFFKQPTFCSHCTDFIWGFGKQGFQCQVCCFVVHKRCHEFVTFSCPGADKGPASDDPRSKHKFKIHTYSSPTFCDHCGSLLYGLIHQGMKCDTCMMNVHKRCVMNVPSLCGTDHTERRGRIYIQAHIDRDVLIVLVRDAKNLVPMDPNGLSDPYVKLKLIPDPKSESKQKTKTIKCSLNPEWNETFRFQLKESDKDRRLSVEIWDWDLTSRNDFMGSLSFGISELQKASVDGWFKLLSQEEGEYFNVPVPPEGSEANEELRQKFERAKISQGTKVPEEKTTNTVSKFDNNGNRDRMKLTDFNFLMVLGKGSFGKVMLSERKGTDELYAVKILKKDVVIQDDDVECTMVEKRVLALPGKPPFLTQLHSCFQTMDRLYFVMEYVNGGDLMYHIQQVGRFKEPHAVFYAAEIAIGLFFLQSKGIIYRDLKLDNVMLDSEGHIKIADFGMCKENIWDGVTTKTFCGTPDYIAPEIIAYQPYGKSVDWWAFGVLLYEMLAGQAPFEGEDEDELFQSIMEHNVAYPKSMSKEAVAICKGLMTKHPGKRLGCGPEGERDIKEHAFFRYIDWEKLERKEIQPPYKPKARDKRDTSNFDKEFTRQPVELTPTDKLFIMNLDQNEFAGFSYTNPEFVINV
Test [10] has as its target Protein kinase C theta type (Homo sapiens, UniProt Q04759). Kind of test: Displacement of [3H]PDBu from PKCtheta C1B domain. The method, boiled down: as §2
In test [11] the target is T3, Protein kinase C beta type. As to the kind of experiment: Displacement of [3H]PDBu from PKCbeta C1A domain. A digest of the protocol: as §1
Target sequence in this assay (P05771 whole entry, the tested form may be a part): as above
Test [12] has as its target T2, Protein kinase C alpha type. Kind of test: Displacement of [3H]PDBu from PKCalpha C1A domain. A digest of the protocol: as §1
For test [13], the target named is T4, Protein kinase C epsilon type (Homo sapiens, UniProt Q02156).
T4 sequence (Q02156 whole entry): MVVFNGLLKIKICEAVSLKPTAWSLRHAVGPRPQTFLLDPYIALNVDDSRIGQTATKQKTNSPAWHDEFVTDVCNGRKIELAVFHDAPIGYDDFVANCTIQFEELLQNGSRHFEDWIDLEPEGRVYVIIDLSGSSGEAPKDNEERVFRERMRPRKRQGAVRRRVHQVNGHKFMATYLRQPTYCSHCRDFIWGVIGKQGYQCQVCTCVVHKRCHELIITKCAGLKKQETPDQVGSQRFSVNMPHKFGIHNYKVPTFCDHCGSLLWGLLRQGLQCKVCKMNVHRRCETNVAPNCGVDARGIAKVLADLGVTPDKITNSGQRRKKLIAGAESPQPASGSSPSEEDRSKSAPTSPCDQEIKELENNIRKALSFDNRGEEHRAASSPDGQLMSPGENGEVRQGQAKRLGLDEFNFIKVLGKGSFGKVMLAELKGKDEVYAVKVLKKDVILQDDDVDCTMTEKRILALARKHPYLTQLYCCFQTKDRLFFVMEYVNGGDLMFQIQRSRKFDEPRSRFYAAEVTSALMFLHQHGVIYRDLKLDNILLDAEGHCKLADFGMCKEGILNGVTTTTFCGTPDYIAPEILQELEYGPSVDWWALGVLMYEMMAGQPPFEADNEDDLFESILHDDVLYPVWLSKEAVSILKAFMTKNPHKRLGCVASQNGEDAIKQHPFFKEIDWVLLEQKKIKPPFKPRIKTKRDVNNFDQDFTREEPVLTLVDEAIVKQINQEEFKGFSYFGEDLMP
Kind of test: Displacement of [3H]PDBu from PKCepsilon C1B domain. A digest of the protocol:
as §2

Test [14] has as its target T1, Protein kinase C gamma type. As to the kind of experiment: Displacement of [3H]PDBu from PKCgamma C1B domain. The method, boiled down: as §1
For test [15], the target named is T3, Protein kinase C beta type. Kind of test: Displacement of [3H]PDBu from PKCbeta C1B domain at 10 uM. A digest of the protocol: (§3)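 Competition for specific [3H]PDBu (20 nM, 16.3 Ci/mmol) binding to C1 peptide (10–40 nM) was tested with a single 10 µM competitor. The buffer was 50 mM Tris-maleate (pH 7.4 at 4 °C) with 50 µg/mL dioleoylphosphatidylserine and 3 mg/mL bovine γ-globulin.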
Target sequence in this assay (P05771 2-671 limits assumed): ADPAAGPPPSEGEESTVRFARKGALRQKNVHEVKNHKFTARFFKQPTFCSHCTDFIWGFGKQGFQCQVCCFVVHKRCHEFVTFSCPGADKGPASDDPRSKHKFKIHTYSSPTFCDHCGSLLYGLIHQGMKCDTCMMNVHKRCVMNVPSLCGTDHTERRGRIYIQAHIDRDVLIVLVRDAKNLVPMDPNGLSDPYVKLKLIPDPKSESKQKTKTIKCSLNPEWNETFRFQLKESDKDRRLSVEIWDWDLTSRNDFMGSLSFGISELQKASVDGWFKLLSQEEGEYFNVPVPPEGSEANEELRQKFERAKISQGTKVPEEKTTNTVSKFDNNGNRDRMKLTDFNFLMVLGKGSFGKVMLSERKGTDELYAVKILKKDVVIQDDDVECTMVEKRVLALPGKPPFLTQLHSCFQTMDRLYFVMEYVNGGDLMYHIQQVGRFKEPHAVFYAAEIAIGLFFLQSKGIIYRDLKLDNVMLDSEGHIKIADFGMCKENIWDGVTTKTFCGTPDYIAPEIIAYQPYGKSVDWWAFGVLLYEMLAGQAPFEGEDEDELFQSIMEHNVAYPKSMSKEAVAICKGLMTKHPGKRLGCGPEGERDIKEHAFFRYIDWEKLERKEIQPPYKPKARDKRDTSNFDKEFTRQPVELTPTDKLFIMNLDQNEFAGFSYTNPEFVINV

Test [16] deals with T3, Protein kinase C beta type. Kind of test: Displacement of [3H]PDBu from PKCbeta C1A domain at 10 uM. A digest of the protocol: as §3
Target sequence in this assay (P05771 2-671 limits assumed): as above

The structures appear in SMILES notation. The source made the active and inactive calls. The calls are words filed in the database; no cut-off is given here.

Protein kinase C delta type, sequence (Q05655 whole entry, the tested form may be a part): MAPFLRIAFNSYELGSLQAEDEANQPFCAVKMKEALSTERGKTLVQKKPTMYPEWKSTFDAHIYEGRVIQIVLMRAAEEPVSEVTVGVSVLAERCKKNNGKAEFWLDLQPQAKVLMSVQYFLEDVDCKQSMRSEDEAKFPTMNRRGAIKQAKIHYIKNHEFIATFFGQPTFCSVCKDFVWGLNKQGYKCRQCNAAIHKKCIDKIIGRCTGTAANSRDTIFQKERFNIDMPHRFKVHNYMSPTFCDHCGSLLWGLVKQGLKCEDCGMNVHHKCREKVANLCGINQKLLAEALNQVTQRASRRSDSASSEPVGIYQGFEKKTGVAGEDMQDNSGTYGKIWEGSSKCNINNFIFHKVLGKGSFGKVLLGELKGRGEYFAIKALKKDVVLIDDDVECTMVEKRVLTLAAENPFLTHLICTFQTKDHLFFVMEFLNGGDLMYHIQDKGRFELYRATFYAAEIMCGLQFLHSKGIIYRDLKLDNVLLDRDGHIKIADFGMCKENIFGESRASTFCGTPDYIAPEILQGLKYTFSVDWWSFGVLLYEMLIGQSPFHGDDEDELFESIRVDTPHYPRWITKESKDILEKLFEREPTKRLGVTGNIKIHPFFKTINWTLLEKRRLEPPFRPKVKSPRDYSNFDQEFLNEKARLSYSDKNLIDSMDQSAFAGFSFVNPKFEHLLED
Protein kinase C theta type, sequence (Q04759 whole entry, the tested form may be a part): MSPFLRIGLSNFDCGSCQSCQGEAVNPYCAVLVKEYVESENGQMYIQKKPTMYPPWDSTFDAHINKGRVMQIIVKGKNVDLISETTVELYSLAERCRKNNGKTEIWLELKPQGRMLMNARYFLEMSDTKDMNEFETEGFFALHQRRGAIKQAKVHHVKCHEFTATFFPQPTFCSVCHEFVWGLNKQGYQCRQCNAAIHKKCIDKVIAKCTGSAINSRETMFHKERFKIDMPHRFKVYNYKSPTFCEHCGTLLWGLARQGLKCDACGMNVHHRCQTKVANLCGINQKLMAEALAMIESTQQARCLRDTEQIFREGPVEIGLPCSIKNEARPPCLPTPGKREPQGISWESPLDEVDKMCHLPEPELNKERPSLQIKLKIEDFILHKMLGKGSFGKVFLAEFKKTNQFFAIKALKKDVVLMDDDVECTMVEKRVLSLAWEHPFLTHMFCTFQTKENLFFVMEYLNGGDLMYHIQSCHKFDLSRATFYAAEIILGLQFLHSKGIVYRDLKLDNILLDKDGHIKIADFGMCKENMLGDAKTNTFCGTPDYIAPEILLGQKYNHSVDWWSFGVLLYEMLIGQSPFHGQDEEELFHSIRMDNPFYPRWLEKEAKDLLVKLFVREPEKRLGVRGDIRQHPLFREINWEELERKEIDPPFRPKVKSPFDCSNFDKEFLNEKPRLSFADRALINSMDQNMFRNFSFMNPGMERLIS
Protein kinase C eta type, sequence (P24723 whole entry, the tested form may be a part): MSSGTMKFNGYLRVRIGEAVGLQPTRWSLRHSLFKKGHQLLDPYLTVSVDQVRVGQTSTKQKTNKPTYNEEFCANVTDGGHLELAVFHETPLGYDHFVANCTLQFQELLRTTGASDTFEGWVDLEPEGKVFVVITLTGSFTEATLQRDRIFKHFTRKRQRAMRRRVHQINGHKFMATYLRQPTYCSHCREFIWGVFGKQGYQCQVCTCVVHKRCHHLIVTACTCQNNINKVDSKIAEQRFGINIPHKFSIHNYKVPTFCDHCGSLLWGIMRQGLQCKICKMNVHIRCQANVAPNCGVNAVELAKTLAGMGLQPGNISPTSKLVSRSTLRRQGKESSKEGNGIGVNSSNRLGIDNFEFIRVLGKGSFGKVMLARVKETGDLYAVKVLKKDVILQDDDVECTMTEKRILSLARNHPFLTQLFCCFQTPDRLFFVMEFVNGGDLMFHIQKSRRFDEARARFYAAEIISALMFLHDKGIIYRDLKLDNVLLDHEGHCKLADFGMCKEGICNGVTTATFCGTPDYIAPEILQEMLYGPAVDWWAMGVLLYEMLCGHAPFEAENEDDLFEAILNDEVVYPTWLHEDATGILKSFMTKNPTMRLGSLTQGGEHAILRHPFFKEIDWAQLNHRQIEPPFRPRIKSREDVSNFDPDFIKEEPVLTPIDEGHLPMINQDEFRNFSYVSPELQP

Turning to `CC(C)[C@H]1C(=O)N[C@H](CO)Cc2ccccc2N1C`, the Ki (in general, a measure of affinity in units of concentration, obtained from inhibition or displacement) in test [1] turned out to be 3100 nM; in test [4] it was 436 nM; in [5], 2500 nM; in test [6] it was 410 nM. For the same molecule, the Ratio Ki in test [2] came out at 0.8; in test [3], 1.1.

With `CCCCCCn1cc2c3c(cccc31)N(C)[C@@H](C(C)C)C(=O)N[C@H](CO)CC2`, the Ki is 25 nM in test [7]; > 10000 nM in test [8]; 440 nM in test [9]; 11000 nM in test [1]; 12 nM in test [10]; 120 nM in test [4]. Further, the inhibition constant Ki came to 9200 nM in [11]; 6700 nM in test [12]; 29 nM in [13]; 420 nM in test [14]; 14000 nM in [5]; 15 nM in test [6]. Moreover, the results for the Ratio Ki in test [2] and in [3] were 1.3 and 8, respectively.

As for `CCCCCCn1c(Br)c2c3c(cccc31)N(C)[C@@H](C(C)C)C(=O)N[C@H](CO)CC2`, the result in test [15] and in test [16] was inactive.

Take `CCCCCCn1cc2c3c(c(Cl)ccc31)N(C)[C@@H](C(C)C)C(=O)N[C@H](CO)CC2`: the result in [15] and in [16] was inactive.

Turning to `CCCCCCn1cc2c3c(cccc31)N(C)[C@@H](C(C)C)C(=O)N[C@H](CO)C2`, the Ki is 0.34 nM in [7]; 43 nM in test [8]; 11 nM in test [9]; 15 nM in test [1]; 1.4 nM in test [10]; 3.7 nM in [4]. Moreover, the Ki in test [11] turned out to be 9.8 nM; in test [12], 5.8 nM; in [13], 0.47 nM; in [14], 39 nM; in test [5], 71 nM; in [6], 0.46 nM. In addition, the results for the Ratio Ki in test [2] and in test [3] were 4.7 and 8, respectively.

In the case of `CC(C)[C@H]1C(=O)N[C@H](CO)Cc2c[nH]c3cccc(c23)N1C` [INDOLACTUM], the Ki in test [1] is 89 nM; in test [4], 130 nM; in test [11] it was 19 nM; in test [12] it was 21 nM; in [14], 59 nM; in [5], 690 nM. The same molecule gave a Ki in test [6] of 11 nM. Besides, the values for the Ratio Ki in [2] and in test [3] were 7.8 and 11.8, respectively.

The values are drawn from ChEMBL document CHEMBL1140701, “Synthesis, conformational analysis, and biological evaluation of 1-hexylindolactam-V10 as a selective activator for novel protein kinase C isozymes” (J Med Chem, 2008).
